Measured values published in the array DNA melting data of Ke et al. (doi:10.1101/2024.01.08.574731).

Assays:
[1] = folding enthalpy; higher = less favourable; fluorescence melt of hairpins on a sequencing array, two-state fit; conditions: sodium 0.088 M
Method in brief: (§1)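 On a sequenced MiSeq flow cell, library hairpins with annealed Cy3 and quencher oligos were imaged for Cy3 fluorescence in 2.5 °C steps up to 60 °C, in 50 mM Na-HEPES pH 8.0, 25 mM NaCl. Normalisation used pre-quench Cy3 and control constructs. Bootstrapped two-state fits gave melting temperature and folding enthalpy, combined by inverse variance across four replicates and with fitted temperatures raised by 9.35 °C to match UV melts.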

[2] = melting temperature; fluorescence melt of hairpins on a sequencing array, two-state fit, raised by 9.35 °C to match UV melts; conditions: sodium 0.088 M
Method in brief: as §1

GTTCGCGAAAGCGGAAAC ((((((....)))..))) gave a folding enthalpy [1] of -9.75 kcal/mol and a Tm [2] of 36.6 °C.

Work on GAACTGGGAAACCAATTC (((.(((....))).))) yielded a folding enthalpy [1] of -12.7 kcal/mol and a Tm [2] of 29.2 °C.

GCGACCGAAAGGTCACGC ((((((....)))..))) showed a folding enthalpy [1] of -16.9 kcal/mol and a Tm [2] of 61.1 °C.

Work on GGCATTCCGAAAGGAGCC (((..(((....)))))) yielded a folding enthalpy [1] of -23.4 kcal/mol and a Tm [2] of 43.1 °C.

GCGCTAGGAAACTAACGC (((.(((....))).))) gave a folding enthalpy [1] of -29.9 kcal/mol and a Tm [2] of 45.5 °C.

For GATCGGGGAAACTCGATC (((((.(....).))))), the folding enthalpy [1] was -33.1 kcal/mol and the Tm [2] was 51.2 °C.

GGGCGTGGAAACGTGCCC ((((..(....)..)))) gave a folding enthalpy [1] of -41.4 kcal/mol and a Tm [2] of 54.4 °C.

Work on GATCACTAGGGTGATC ((((((....)))))) yielded a folding enthalpy [1] of -41.7 kcal/mol and a Tm [2] of 57.3 °C.

Sequence GCGAAAGGAAACTTCCGC (((.(((....))).))) has a folding enthalpy [1] of -27.1 kcal/mol and a Tm [2] of 42.5 °C.

In the case of GTACCTGAAAAGGTAC ((((((....)))))), the folding enthalpy [1] is reported as -31.6 kcal/mol and the Tm [2] is reported as 60 °C.

Sequence CGTACCGGAAACGGCACG (((.(((....))).))) has a folding enthalpy [1] of -39.9 kcal/mol and a Tm [2] of 50.2 °C.

With GGGACTGGAAACAATCCC ((((.((....)).)))) the folding enthalpy [1] was -27.6 kcal/mol and the Tm [2] was 37.9 °C.

In the case of GGCGCCGAAAGGCAGGCC ((((((....)))..))), the folding enthalpy [1] is reported as -25.1 kcal/mol and the Tm [2] is reported as 64.9 °C.

For GCCGTAGGAAACCACGGC (((((.(....).))))), the folding enthalpy [1] was -34.2 kcal/mol and the Tm [2] was 54.4 °C.

Sequence CGGTCGGAAACGACACCG ((((((....)))..))) has a folding enthalpy [1] of -11 kcal/mol and a Tm [2] of 38 °C.

Work on GGCGTCGGAAACGGCGTC (.((.((....)).)).) yielded a folding enthalpy [1] of -27.7 kcal/mol and a Tm [2] of 53.9 °C.

GACTAAACGAAAGTTGTC (((..(((....)))))) gave a folding enthalpy [1] of -19.6 kcal/mol and a Tm [2] of 34.9 °C.

GAAGCCGAAAGGCTATTC ((((((....)))..))) showed a folding enthalpy [1] of -8.63 kcal/mol and a Tm [2] of 33.7 °C.

GGTCCGACGAAAGTCACC (((..(((....)))))) showed a folding enthalpy [1] of -14.1 kcal/mol and a Tm [2] of 28.4 °C.

GCGTGAACACGC ((((....)))) gave a folding enthalpy [1] of -20.9 kcal/mol and a Tm [2] of 68 °C.

For GCGTCCCGAAAGGGCCGC (((.(((....))).))), the folding enthalpy [1] was -23.7 kcal/mol and the Tm [2] was 64.8 °C.

Sequence GCGACTCTTCGC ((((....)))) has a folding enthalpy [1] of -23 kcal/mol and a Tm [2] of 50.6 °C.

In the case of GAAATGGAAACATTTC ((((((....)))))), the folding enthalpy [1] is reported as -30.2 kcal/mol and the Tm [2] is reported as 46.7 °C.

For GTCTGACCGAAAGGTGAC (((..(((....)))))), the folding enthalpy [1] was -19.3 kcal/mol and the Tm [2] was 38.9 °C.

Sequence GGCTCCGAAAGGACCGCC ((((((....)))..))) has a folding enthalpy [1] of -19.8 kcal/mol and a Tm [2] of 53.3 °C.

In the case of GCCTGCGAAAGCACAGGC ((((((....)))..))), the folding enthalpy [1] is reported as -24 kcal/mol and the Tm [2] is reported as 55.5 °C.

With GCGTTATCACGC ((((....)))) the folding enthalpy [1] was -22.5 kcal/mol and the Tm [2] was 50.6 °C.

For GCACCCGCGAAAGCGTGC (((..(((....)))))), the folding enthalpy [1] was -14.5 kcal/mol and the Tm [2] was 42.6 °C.

With GATCGTGGAAACACGACC (.(((((....))))).) the folding enthalpy [1] was -13.3 kcal/mol and the Tm [2] was 41.7 °C.

GAAGATGCGAAAGCATTC (((..(((....)))))) gave a folding enthalpy [1] of -10.7 kcal/mol and a Tm [2] of 29.9 °C.

Work on GCGCCAGGAAACTGGCAC (.(((((....))))).) yielded a folding enthalpy [1] of -12.2 kcal/mol and a Tm [2] of 47.5 °C.

In the case of GCGACGCCTCGC ((((....)))), the folding enthalpy [1] is reported as -16.9 kcal/mol and the Tm [2] is reported as 50.1 °C.

In the case of GCGTAGAAACGC ((((....)))), the folding enthalpy [1] is reported as -18.6 kcal/mol and the Tm [2] is reported as 48 °C.

For GCGTGGGCGAAAGCCCGC (((..(((....)))))), the folding enthalpy [1] was -9.77 kcal/mol and the Tm [2] was 57.7 °C.

For GAGAAACGAAAGTTCCTC (((.(((....))).))), the folding enthalpy [1] was -27 kcal/mol and the Tm [2] was 36.5 °C.

GGCTGTTCGAAAGAAGCC (((..(((....)))))) gave a folding enthalpy [1] of -20.9 kcal/mol and a Tm [2] of 38.2 °C.

GAAGACGAAAGTCATTC ((((((....))).))) gave a folding enthalpy [1] of -14.1 kcal/mol and a Tm [2] of 31.4 °C.

In the case of GGCAATGGAAACATTACC ((.((((....)))).)), the folding enthalpy [1] is reported as -26.7 kcal/mol and the Tm [2] is reported as 37.3 °C.

For GCGCACGGAAACGCGCGC ((((.((....)).)))), the folding enthalpy [1] was -40.6 kcal/mol and the Tm [2] was 69 °C.

Sequence GGGCTTGGAAACAAGCTC (.(((((....))))).) has a folding enthalpy [1] of -31.2 kcal/mol and a Tm [2] of 54.9 °C.

GCGTAGGCACGC ((((....)))) showed a folding enthalpy [1] of -14.1 kcal/mol and a Tm [2] of 60.8 °C.

With GATCTAAGGTAGATC ((((((...)))))) the folding enthalpy [1] was -20.8 kcal/mol and the Tm [2] was 37.6 °C.

For GAACGTGGAAACGTGTTC ((((..(....)..)))), the folding enthalpy [1] was -14.9 kcal/mol and the Tm [2] was 37.5 °C.

CGGAGGAAACTCCG (((((....))))) showed a folding enthalpy [1] of -20.5 kcal/mol and a Tm [2] of 57.1 °C.

GGAATCGCGAAAGCGTCC (((..(((....)))))) showed a folding enthalpy [1] of -8.44 kcal/mol and a Tm [2] of 29.2 °C.

GATGGGCGAAAGCCATC (((.(((....)))))) showed a folding enthalpy [1] of -18.2 kcal/mol and a Tm [2] of 52.5 °C.

For GTTCTCGGAAACGGGAAC ((((.((....)).)))), the folding enthalpy [1] was -41.3 kcal/mol and the Tm [2] was 51 °C.

In the case of CTATGGAAACATAG (((((....))))), the folding enthalpy [1] is reported as -15.7 kcal/mol and the Tm [2] is reported as 36.9 °C.

Sequence GCTGCGCGAAAGCGGTGC ((..(((....)))..)) has a folding enthalpy [1] of -19.6 kcal/mol and a Tm [2] of 55.1 °C.

GGAGTAGGAAACTACTCC (((((((....))))))) gave a folding enthalpy [1] of -46.4 kcal/mol and a Tm [2] of 59 °C.

Sequence GCCTGCTCGAAAGAGGGC (((..(((....)))))) has a folding enthalpy [1] of -15.7 kcal/mol and a Tm [2] of 44.5 °C.

GTTAACGCGAAAGCGAAC (((..(((....)))))) gave a folding enthalpy [1] of -8.96 kcal/mol and a Tm [2] of 32.9 °C.

For GCAGCACCGAAAGGTTGC (((..(((....)))))), the folding enthalpy [1] was -14 kcal/mol and the Tm [2] was 43.9 °C.

In the case of GCGGTCATCCGC ((((....)))), the folding enthalpy [1] is reported as -26.7 kcal/mol and the Tm [2] is reported as 59.3 °C.

Sequence GATCAACTGTTTGATC ((((((....)))))) has a folding enthalpy [1] of -32.3 kcal/mol and a Tm [2] of 43.2 °C.

GGACAGCGAAAGCTATCC (((.(((....))).))) gave a folding enthalpy [1] of -24.7 kcal/mol and a Tm [2] of 45 °C.

GCTCCGCGAAAGCGCGGC ((..(((....)))..)) showed a folding enthalpy [1] of -11.9 kcal/mol and a Tm [2] of 44.8 °C.

GTGGAGGGAAACCTCTGC (..((((....))))..) showed a folding enthalpy [1] of -19.2 kcal/mol and a Tm [2] of 37.6 °C.

With GATCTTGGTCAAGATC ((((((....)))))) the folding enthalpy [1] was -36.8 kcal/mol and the Tm [2] was 48.9 °C.

GATCAGAGCACTGATC ((((((....)))))) gave a folding enthalpy [1] of -36.5 kcal/mol and a Tm [2] of 49.3 °C.

Work on GTCCAGCGAAAGCTCGAC (((.(((....))).))) yielded a folding enthalpy [1] of -20.7 kcal/mol and a Tm [2] of 43.2 °C.

Sequence GTATGTCGAAAGACCTAC (((.(((....))).))) has a folding enthalpy [1] of -19.2 kcal/mol and a Tm [2] of 39.6 °C.
